Laboratory results from ChEMBL document CHEMBL2331228, “Synthesis and insight into the structure-activity relationships of chalcones as antimalarial agents” (J Med Chem, 2013).
≈ marks a conversion by molar mass, not a printed value.

Tests used:
Plasmodium falciparum [1] = assay: Antimalarial activity against schizont stage of chloroquine-sensitive Plasmodium falciparum 3D7 after more than 40 hrs by Giemsa staining-based light microscopic analysis; format: functional; conditions: 3D7, 40 h
Method in brief: (§1)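 Ring stages (5% D-sorbitol synchronized) of 3D7 were grown in RPMI with 10% FBS, gentamycin and Fungizone at 37 °C under CO2. They were exposed in duplicate to compound (DMSO stock, 5 mg/mL) at 2, 10 and 50 μg/mL, with 3% cell suspension and 1% parasitized cells, for >40 h. Giemsa-stained thin smears were counted for schizonts. MIC is the lowest concentration giving 100% inhibition of schizont maturation.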

Plasmodium falciparum [2] = assay: Antimalarial activity against schizont stage of chloroquine-sensitive Plasmodium falciparum 3D7 assessed as reduction in parasitemia at 50 ug/ml after more than 40 hrs by Giemsa staining-based light microscopy; format: functional; set-up: scale not given: the % may be the effect or the level left; method in brief: as §1

Compound	MIC (Plasmodium falciparum [1])	Activity (Plasmodium falciparum [2])
COc1cc(/C=C/C(=O)c2cc(CC=C(C)C)c(O)cc2O)ccc1O	28.2 µM (≈ 10 µg/mL)	
CC(C)CCCC1(C)CCc2c(ccc(C(=O)/C=C/c3ccc(O)cc3)c2O)O1 (stereo unspecified)	127 µM (≈ 50.1 µg/mL)	
CC1(C)C=Cc2c(ccc(C(=O)/C=C/c3ccc(Cl)cc3Cl)c2O)O1	5.34 µM (≈ 2 µg/mL)	
CC(C)=CCCC1(C)C=Cc2c(ccc(C(=O)/C=C/c3ccc(C#N)cc3)c2O)O1 (stereo unspecified)	5.01 µM (≈ 2 µg/mL)	
CC1(C)C=Cc2c(ccc(C(=O)/C=C/c3ccc(F)cc3F)c2O)O1	> 146 µM	<100%
CC1(C)C=Cc2c(ccc(C(=O)CCc3ccc(O)c(O)c3)c2O)O1	29.4 µM (≈ 10 µg/mL)	
COc1ccc(CCC(=O)c2ccc3c(c2O)C=CC(C)(C)O3)cc1	> 148 µM	<100%
CC1(C)C=Cc2c(ccc(C(=O)CCc3ccc(O)cc3)c2O)O1	30.9 µM (≈ 10 µg/mL)	
CCOc1cc(F)ccc1/C=C/C(=O)c1ccc2c(c1O)C=CC(C)(C)O2	136 µM (≈ 50.1 µg/mL)	
CC(C)=CCCC1(C)C=Cc2c(ccc(C(=O)/C=C/c3cc4ccccc4nc3Cl)c2O)O1 (stereo unspecified)	109 µM (≈ 50.1 µg/mL)	
COc1ccc(/C=C/C(=O)c2cc(CC=C(C)C)c(O)cc2O)cc1O	28.2 µM (≈ 10 µg/mL)	
CC1(C)C=Cc2c(ccc(C(=O)/C=C/c3cnc4ccccc4c3)c2O)O1	> 140 µM	<100%
CC(C)=CCCC1(C)C=Cc2c(ccc(C(=O)/C=C/c3cccnc3)c2OCCN2CCCCC2)O1 (stereo unspecified)	4.11 µM (≈ 2 µg/mL)	
CC(C)=CCCC1(C)C=Cc2c(ccc(C(=O)/C=C/c3ccccn3)c2O)O1 (stereo unspecified)	26.7 µM (≈ 10 µg/mL)	
CC(C)=CCCC1(C)C=Cc2c(ccc(/C=C/C(=O)c3ccc(C)c(C)c3)c2O)O1 (stereo unspecified)	24.9 µM (≈ 10 µg/mL)	
COc1cc(/C=C/C(=O)c2ccc3c(c2O)C=CC(C)(CCC=C(C)C)O3)cc(OC)c1OC (stereo unspecified)	21.6 µM (≈ 10 µg/mL)	
COc1cc(OC)c(OC)cc1/C=C/C(=O)c1ccc2c(c1O)C=CC(C)(C)O2	25.2 µM (≈ 10 µg/mL)	
CC(C)=CCCC1(C)C=Cc2c(ccc(C(=O)/C=C/c3cnc4ccccc4c3)c2O)O1 (stereo unspecified)	23.5 µM (≈ 10 µg/mL)	
CC(C)=CCCC1(C)C=Cc2c(ccc(C(=O)/C=C/c3cc(Cl)cc(Cl)c3)c2O)O1 (stereo unspecified)	113 µM (≈ 50.2 µg/mL)	
CC1(C)C=Cc2c(ccc(C(=O)/C=C/c3ccccn3)c2O)O1	32.6 µM (≈ 10 µg/mL)	
CCOc1ccc(/C=C/C(=O)c2ccc3c(c2O)C=CC(C)(CCC=C(C)C)O3)cc1 (stereo unspecified)	120 µM (≈ 50.1 µg/mL)	
CC(C)=CCCC1(C)C=Cc2c(ccc(C(=O)/C=C/c3ccc4oc(C(=O)c5ccccc5)cc4c3)c2O)O1 (stereo unspecified)	19.3 µM (≈ 10 µg/mL)	
CC1(C)C=Cc2c(ccc(C(=O)/C=C/c3ccc(C#N)cc3)c2O)O1	> 151 µM	<100%
COc1ccc(CCC(=O)c2ccc3c(c2O)C=CC(C)(C)O3)cc1OC	> 136 µM	<100%
CC1(C)C=Cc2c(ccc(C(=O)/C=C/c3cc4ccccc4nc3Cl)c2O)O1	128 µM (≈ 50.1 µg/mL)	

Compound	MIC (Plasmodium falciparum [1])	Activity (Plasmodium falciparum [2])
CC(C)=CCc1cc(C(=O)/C=C/c2ccc(Cl)cc2)c(O)cc1O	146 µM (≈ 50.1 µg/mL)	
CC(C)=CCCC1(C)C=Cc2c(ccc(C(=O)/C=C/c3ccc(Br)cc3)c2O)O1 (stereo unspecified)	> 111 µM	<100%
COc1ccccc1/C=C/C(=O)c1ccc2c(c1O)C=CC(C)(CCC=C(C)C)O2 (stereo unspecified)	124 µM (≈ 50.1 µg/mL)	
COc1ccc(/C=C/C(=O)c2ccc3c(c2O)C=CC(C)(CCC=C(C)C)O3)cc1 (stereo unspecified)	> 124 µM	<100%
CC(C)=CCCC1(C)C=Cc2c(ccc(C(=O)/C=C/c3ccc(F)cc3)c2O)O1 (stereo unspecified)	128 µM (≈ 50.1 µg/mL)	
CC(C)=CCCC1(C)C=Cc2c(ccc(/C=C/C(=O)c3cccc(C)c3)c2O)O1 (stereo unspecified)	25.8 µM (≈ 10 µg/mL)	
CCOc1ccc(/C=C/C(=O)c2ccc3c(c2O)C=CC(C)(C)O3)cc1	> 143 µM	<100%
CC(C)=CCCC1(C)C=Cc2c(ccc(C(=O)/C=C/c3ccc(F)c(F)c3)c2O)O1 (stereo unspecified)	22.6 µM (≈ 9.28 µg/mL)	
CC(C)=CCCC1(C)C=Cc2c(ccc(C(=O)/C=C/c3ccc(O)cc3)c2O)O1 (stereo unspecified) [LESPEOL]	25.6 µM (≈ 10 µg/mL)	
COc1ccc(/C=C/C(=O)c2ccc3c(c2O)C=CC(C)(CCC=C(C)C)O3)cc1OC (stereo unspecified)	115 µM (≈ 50.1 µg/mL)	
CC(C)=CCCC1(C)C=Cc2c(ccc(C(=O)/C=C/c3cc4cc(C)ccc4nc3Cl)c2O)O1 (stereo unspecified)	106 µM (≈ 50.1 µg/mL)	
CC1(C)CCc2cc(C(=O)/C=C/c3cccnc3)c(O)cc2O1	32.4 µM (≈ 10 µg/mL)	
COCOc1ccc(/C=C/C(=O)c2cc(CC=C(C)C)c(O)cc2O)cc1	27.2 µM (≈ 10 µg/mL)	
CC(C)=CCCC1(C)C=Cc2c(ccc(C(=O)/C=C/c3ccc(N(C)C)cc3)c2O)O1 (stereo unspecified)	> 120 µM	<100%
CC1(C)C=Cc2c(ccc(C(=O)/C=C/c3ccc(O)cc3)c2O)O1	155 µM (≈ 50.1 µg/mL)	
COc1ccccc1/C=C/C(=O)c1cc(CC=C(C)C)c(O)cc1O	29.6 µM (≈ 10 µg/mL)	
Cc1ccc2nc(Cl)c(/C=C/C(=O)c3ccc4c(c3O)C=CC(C)(C)O4)cc2c1	123 µM (≈ 50.1 µg/mL)	
CC1(C)C=Cc2c(ccc(C(=O)/C=C/c3ccc(Cl)cc3)c2O)O1	147 µM (≈ 50.1 µg/mL)	
COCOc1ccc(/C=C/C(=O)c2ccc3c(c2O)C=CC(C)(CCC=C(C)C)O3)cc1C=O (stereo unspecified)	21.6 µM (≈ 10 µg/mL)	
CC(C)=CCc1cc(C(=O)/C=C/c2ccc(N(C)C)cc2)c(O)cc1O	142 µM (≈ 50.1 µg/mL)	
CC(C)=CCCC1(C)C=Cc2c(ccc(C(=O)/C=C/c3ccc(Cl)cc3)c2O)O1 (stereo unspecified)	> 123 µM	<100%
CC1(C)C=Cc2c(ccc(C(=O)/C=C/c3ccc(F)cc3)c2O)O1	154 µM (≈ 50.1 µg/mL)	
COc1ccc(/C=C/C(=O)c2ccc3c(c2O)C=CC(C)(C)O3)cc1	> 149 µM	<100%
COc1ccc(C(=O)c2cc3cc(/C=C/C(=O)c4ccc5c(c4O)C=CC(C)(CCC=C(C)C)O5)ccc3o2)cc1 (stereo unspecified)	> 91.2 µM	<100%
CC(C)=CCCC1(C)C=Cc2c(ccc(C(=O)/C=C/c3cccc([N+](=O)[O-])c3)c2O)O1 (stereo unspecified)	4.77 µM (≈ 2 µg/mL)	

Compound	MIC (Plasmodium falciparum [1])	Activity (Plasmodium falciparum [2])
COc1ccc(/C=C/C(=O)c2ccc3c(c2O)CCC(C)(CCCC(C)C)O3)cc1 (stereo unspecified)	123 µM (≈ 50.1 µg/mL)	
CC(C)=CCCC1(C)C=Cc2c(ccc(C(=O)/C=C/c3cccnc3)c2O)O1 (stereo unspecified)	5.33 µM (≈ 2 µg/mL)	
CC(C)=CCCC1(C)C=Cc2c(ccc(C(=O)CCc3cc(C=O)ccc3O)c2O)O1 (stereo unspecified)	10.3 µM (≈ 4.33 µg/mL)	
COCOc1ccc(/C=C/C(=O)c2c(O)c3c(c4c2OC(C)(CCC=C(C)C)C=C4)OC(C)(CCC=C(C)C)C=C3)cc1C(OC)OC (stereo unspecified)	15.2 µM (≈ 10 µg/mL)	
CC(C)=CCCC1(C)C=Cc2c(ccc(C(=O)/C=C/c3ccc([N+](=O)[O-])cc3)c2O)O1 (stereo unspecified)	119 µM (≈ 50.1 µg/mL)	
CC1(C)C=Cc2c(ccc(C(=O)/C=C/c3cccnc3)c2O)O1	32.6 µM (≈ 10 µg/mL)	
CC(C)CCCC1(C)CCc2c(ccc(C(=O)/C=C/c3cccnc3)c2O)O1 (stereo unspecified)	5.27 µM (≈ 2 µg/mL)	
CC(C)=CCCC1(C)C=Cc2ccc(O)c(C(=O)CCc3cc(C=O)ccc3O)c2O1 (stereo unspecified)	9.12 µM (≈ 3.84 µg/mL)	
CC1(C)C=Cc2c(ccc(C(=O)/C=C/c3ccc(OCCN4CCCCC4)cc3)c2OCCN2CCCCC2)O1	3.67 µM (≈ 2 µg/mL)	
COc1ccc(/C=C/C(=O)c2ccc3c(c2O)C=CC(C)(C)O3)cc1OC	137 µM (≈ 50.1 µg/mL)	
CC1(C)CCc2c(ccc(C(=O)/C=C/c3cccnc3)c2O)O1	32.4 µM (≈ 10 µg/mL)	
CC(=O)Oc1ccc(/C=C/C(=O)c2ccc3c(c2O)C=CC(C)(C)O3)cc1	27.5 µM (≈ 10 µg/mL)	
COc1ccc(/C=C/C(=O)c2cc(CC=C(C)C)c(O)cc2O)cc1OC	27.2 µM (≈ 10 µg/mL)	
CC1(C)C=Cc2c(ccc(C(=O)/C=C/c3cc(C=O)ccc3O)c2O)O1	28.6 µM (≈ 10 µg/mL)	
CC(C)=CCCC1(C)C=Cc2c(ccc(C(=O)/C=C/c3ccc(OCCN4CCCCC4)cc3)c2OCCN2CCCCC2)O1 (stereo unspecified)	3.26 µM (≈ 2 µg/mL)	
CC1(C)C=Cc2c(ccc(C(=O)/C=C/c3ccc(Br)cc3)c2O)O1	130 µM (≈ 50.2 µg/mL)	
CCOc1cc(/C=C/C(=O)c2ccc3c(c2O)C=CC(C)(C)O3)ccc1F	> 136 µM	<100%
COc1ccccc1/C=C/C(=O)c1ccc2c(c1O)C=CC(C)(C)O2	> 149 µM	<100%
COc1ccc(/C=C/C(=O)c2cc(CC=C(C)C)c(O)cc2O)cc1	28.6 µM (≈ 9.67 µg/mL)	
CC1(C)C=Cc2c(ccc(C(=O)/C=C/c3ccc(F)c(F)c3)c2O)O1	146 µM (≈ 50 µg/mL)	
CC(C)=CCCC1(C)C=Cc2c(ccc(C(=O)/C=C/c3ccc(Cl)cc3Cl)c2O)O1 (stereo unspecified)	> 113 µM	<100%
COc1cc(OC)c(OC)cc1/C=C/C(=O)c1cc(CC=C(C)C)c(O)cc1O	25.1 µM (≈ 10 µg/mL)	
COc1ccc(/C=C/C(=O)c2ccc(O)c(CC=C(C)C)c2O)cc1O	28.2 µM (≈ 10 µg/mL)	
CC1(C)C=Cc2c(ccc(C(=O)/C=C/c3ccc([N+](=O)[O-])cc3)c2O)O1	> 142 µM	<100%
CCOc1ccc(/C=C/C(=O)c2cc(CC=C(C)C)c(O)cc2O)cc1	28.4 µM (≈ 10 µg/mL)	
